Results: ChEMBL document CHEMBL4689842, “EUbOPEN Chemogenomics Library wave 1” (2021)

Columns and labels:
Type in all cases: toxicity, cell-based
U2OS [1] = test: Multiplex assay against U2OS; settings: human
How it was run: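 Values for tubulin, mitochondrial-mass and membrane-permeability phenotypes are per cents of cells with healthy nuclei. These cells were identified by CellPathfinder machine-learning gating of live cells that had been stained at seeding with Hoechst33342, BioTracker Green Microtubule Cytoskeleton Dye, MitoTracker Red and Annexin V Alexa Fluor 680 and imaged on a CQ1 microscope at 37°C and 5% CO2 after compound addition. The gating first set Hoechst high-intensity objects apart from normal cells, then split normal cells into healthy, pyknosed or fragmented nuclei, and pyknosed cells into mitotic or apoptotic.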

Fibroblast = test: Incucyte cell viability with human fibroblast; settings: 10 µM, compound concentration 10 uM; note: filed as whole numbers so only -1 and 0 and 1 occur
HEK-293T = test: Incucyte cell viability with HEK293T; settings: human, 10 µM, compound concentration 10 uM; note: filed as whole numbers so only -1 and 0 and 1 occur
U2OS [2] = test: Incucyte cell viability with U2OS; settings: human, 10 µM, compound concentration 10 uM; note: filed as whole numbers so only -1 and 0 and 1 occur
[3] = 12 h, 1 µM, compound concentration 1 uM, replicate 1
[4] = 12 h, 1 µM, compound concentration 1 uM, replicate 2
[5] = 12 h, 10 µM, compound concentration 10 uM, replicate 1
[6] = 12 h, 10 µM, compound concentration 10 uM, replicate 2
[7] = 24 h, 1 µM, compound concentration 1 uM, replicate 1
[8] = 24 h, 1 µM, compound concentration 1 uM, replicate 2
[9] = 24 h, 10 µM, compound concentration 10 uM, replicate 1
[10] = 24 h, 10 µM, compound concentration 10 uM, replicate 2
[11] = 48 h, 1 µM, compound concentration 1 uM, replicate 1
[12] = 48 h, 1 µM, compound concentration 1 uM, replicate 2
[13] = 48 h, 10 µM, compound concentration 10 uM, replicate 1
[14] = 48 h, 10 µM, compound concentration 10 uM, replicate 2
[15] = 0 h, replicate number 1, timepoint 0 hours
[16] = 12 h, replicate number 2, timepoint 12 hours
[17] = 18 h, replicate number 1, timepoint 18 hours
[18] = 18 h, replicate number 2, timepoint 18 hours
[19] = 24 h, replicate number 1, timepoint 24 hours
[20] = 24 h, replicate number 2, timepoint 24 hours
[21] = 6 h, replicate number 1, timepoint 6 hours
[22] = 12 h, replicate number 1, timepoint 12 hours

SMILES: CC(/C=C1\SC(=S)N(CCCC(=O)Nc2ccc(C(=O)O)c(O)c2)C1=O)=C\c1ccccc1
- Population Apoptotic (%) (U2OS [1]; [3]): 53%
- Population Fragmented Nuclei (%) (U2OS [1]; [3]): 8%
- Population Healthy Nuclei (%) (U2OS [1]; [3]): 77%
- Population Hoechst High Intensity Objects (%) (U2OS [1]; [3]): 3%
- Population Membrane Permeable-Phenotype (%) (U2OS [1]; [3]): 7%
- Population Mitochondria Different-Phenotype (%) (U2OS [1]; [3]): 5%
- Population Mitotic Cells (%) (U2OS [1]; [3]): 46%
- Population Normal (%) (U2OS [1]; [3]): 96%
- Population Pyknosed Nuclei (%) (U2OS [1]; [3]): 13%
- Population Tubulin-Different-Phenotype (%) (U2OS [1]; [3]): 13%
- Total Cell Count (U2OS [1]; [3]): 154
- Population Apoptotic (%) (U2OS [1]; [4]): 33%
- Population Fragmented Nuclei (%) (U2OS [1]; [4]): 10%
- Population Healthy Nuclei (%) (U2OS [1]; [4]): 81%
- Population Hoechst High Intensity Objects (%) (U2OS [1]; [4]): 6%
- Population Mitochondria Different-Phenotype (%) (U2OS [1]; [4]): 7%
- Population Mitotic Cells (%) (U2OS [1]; [4]): 66%
- Population Normal (%) (U2OS [1]; [4]): 93%
- Population Pyknosed Nuclei (%) (U2OS [1]; [4]): 7%
- Population Tubulin-Different-Phenotype (%) (U2OS [1]; [4]): 7%
- Total Cell Count (U2OS [1]; [4]): 65
- Population Apoptotic (%) (U2OS [1]; [5]): 42%
- Population Fragmented Nuclei (%) (U2OS [1]; [5]): 7%
- Population Healthy Nuclei (%) (U2OS [1]; [5]): 86%
- Population Hoechst High Intensity Objects (%) (U2OS [1]; [5]): 9%
- Population Membrane Permeable-Phenotype (%) (U2OS [1]; [5]): 9%
- Population Mitochondria Different-Phenotype (%) (U2OS [1]; [5]): 5%
- Population Mitotic Cells (%) (U2OS [1]; [5]): 57%
- Population Normal (%) (U2OS [1]; [5]): 90%
- Population Pyknosed Nuclei (%) (U2OS [1]; [5]): 5%
- Population Tubulin-Different-Phenotype (%) (U2OS [1]; [5]): 8%
- Total Cell Count (U2OS [1]; [5]): 117
- Population Apoptotic (%) (U2OS [1]; [6]): 44%
- Population Fragmented Nuclei (%) (U2OS [1]; [6]): 17%
- Population Healthy Nuclei (%) (U2OS [1]; [6]): 72%
- Population Hoechst High Intensity Objects (%) (U2OS [1]; [6]): 7%
- Population Membrane Permeable-Phenotype (%) (U2OS [1]; [6]): 6%
- Population Mitochondria Different-Phenotype (%) (U2OS [1]; [6]): 6%
- Population Mitotic Cells (%) (U2OS [1]; [6]): 55%
- Population Normal (%) (U2OS [1]; [6]): 92%
- Population Pyknosed Nuclei (%) (U2OS [1]; [6]): 10%
- Population Tubulin-Different-Phenotype (%) (U2OS [1]; [6]): 9%
- Total Cell Count (U2OS [1]; [6]): 88
- Population Apoptotic (%) (U2OS [1]; [7]): 53%
- Population Fragmented Nuclei (%) (U2OS [1]; [7]): 6%
- Population Healthy Nuclei (%) (U2OS [1]; [7]): 83%
- Population Hoechst High Intensity Objects (%) (U2OS [1]; [7]): 4%
- Population Membrane Permeable-Phenotype (%) (U2OS [1]; [7]): 5%
- Population Mitochondria Different-Phenotype (%) (U2OS [1]; [7]): 9%
- Population Mitotic Cells (%) (U2OS [1]; [7]): 46%
- Population Normal (%) (U2OS [1]; [7]): 95%
- Population Pyknosed Nuclei (%) (U2OS [1]; [7]): 10%
- Population Tubulin-Different-Phenotype (%) (U2OS [1]; [7]): 5%
- Total Cell Count (U2OS [1]; [7]): 151
- Population Apoptotic (%) (U2OS [1]; [8]): 54%
- Population Fragmented Nuclei (%) (U2OS [1]; [8]): 12%
- Population Healthy Nuclei (%) (U2OS [1]; [8]): 76%
- Population Hoechst High Intensity Objects (%) (U2OS [1]; [8]): 6%
- Population Membrane Permeable-Phenotype (%) (U2OS [1]; [8]): 4%
- Population Mitochondria Different-Phenotype (%) (U2OS [1]; [8]): 10%
- Population Mitotic Cells (%) (U2OS [1]; [8]): 45%
- Population Normal (%) (U2OS [1]; [8]): 93%
- Population Tubulin-Different-Phenotype (%) (U2OS [1]; [8]): 12%
- Total Cell Count (U2OS [1]; [8]): 64
- Population Apoptotic (%) (U2OS [1]; [9]): 36%
- Population Fragmented Nuclei (%) (U2OS [1]; [9]): 11%
- Population Healthy Nuclei (%) (U2OS [1]; [9]): 81%
- Population Hoechst High Intensity Objects (%) (U2OS [1]; [9]): 5%
- Population Membrane Permeable-Phenotype (%) (U2OS [1]; [9]): 5%
- Population Mitochondria Different-Phenotype (%) (U2OS [1]; [9]): 8%
- Population Mitotic Cells (%) (U2OS [1]; [9]): 63%
- Population Normal (%) (U2OS [1]; [9]): 94%
- Population Pyknosed Nuclei (%) (U2OS [1]; [9]): 6%
- Population Tubulin-Different-Phenotype (%) (U2OS [1]; [9]): 6%
- Total Cell Count (U2OS [1]; [9]): 151
- Population Apoptotic (%) (U2OS [1]; [10]): 44%
- Population Fragmented Nuclei (%) (U2OS [1]; [10]): 9%
- Population Healthy Nuclei (%) (U2OS [1]; [10]): 83%
- Population Hoechst High Intensity Objects (%) (U2OS [1]; [10]): 4%
- Population Mitochondria Different-Phenotype (%) (U2OS [1]; [10]): 14%
- Population Mitotic Cells (%) (U2OS [1]; [10]): 55%
- Population Normal (%) (U2OS [1]; [10]): 95%
- Population Pyknosed Nuclei (%) (U2OS [1]; [10]): 7%
- Population Tubulin-Different-Phenotype (%) (U2OS [1]; [10]): 14%
- Total Cell Count (U2OS [1]; [10]): 115
- Population Apoptotic (%) (U2OS [1]; [11]): 61%
- Population Fragmented Nuclei (%) (U2OS [1]; [11]): 2%
- Population Healthy Nuclei (%) (U2OS [1]; [11]): 92%
- Population Hoechst High Intensity Objects (%) (U2OS [1]; [11]): 1%
- Population Membrane Permeable-Phenotype (%) (U2OS [1]; [11]): 1%
- Population Mitochondria Different-Phenotype (%) (U2OS [1]; [11]): 9%
- Population Mitotic Cells (%) (U2OS [1]; [11]): 38%
- Population Normal (%) (U2OS [1]; [11]): 98%
- Population Pyknosed Nuclei (%) (U2OS [1]; [11]): 5%
- Population Tubulin-Different-Phenotype (%) (U2OS [1]; [11]): 10%
- Total Cell Count (U2OS [1]; [11]): 142
- Population Apoptotic (%) (U2OS [1]; [12]): 50%
- Population Fragmented Nuclei (%) (U2OS [1]; [12]): 7%
- Population Healthy Nuclei (%) (U2OS [1]; [12]): 84%
- Population Hoechst High Intensity Objects (%) (U2OS [1]; [12]): 4%
- Population Membrane Permeable-Phenotype (%) (U2OS [1]; [12]): 10%
- Population Mitochondria Different-Phenotype (%) (U2OS [1]; [12]): 14%
- Population Mitotic Cells (%) (U2OS [1]; [12]): 50%
- Population Normal (%) (U2OS [1]; [12]): 95%
- Population Pyknosed Nuclei (%) (U2OS [1]; [12]): 8%
- Population Tubulin-Different-Phenotype (%) (U2OS [1]; [12]): 14%
- Total Cell Count (U2OS [1]; [12]): 60
- Population Apoptotic (%) (U2OS [1]; [13]): 31%
- Population Fragmented Nuclei (%) (U2OS [1]; [13]): 5%
- Population Healthy Nuclei (%) (U2OS [1]; [13]): 87%
- Population Hoechst High Intensity Objects (%) (U2OS [1]; [13]): 2%
- Population Membrane Permeable-Phenotype (%) (U2OS [1]; [13]): 2%
- Population Mitochondria Different-Phenotype (%) (U2OS [1]; [13]): 11%
- Population Mitotic Cells (%) (U2OS [1]; [13]): 68%
- Population Normal (%) (U2OS [1]; [13]): 97%
- Population Pyknosed Nuclei (%) (U2OS [1]; [13]): 7%
- Population Tubulin-Different-Phenotype (%) (U2OS [1]; [13]): 11%
- Total Cell Count (U2OS [1]; [13]): 241
- Population Apoptotic (%) (U2OS [1]; [14]): 16%
- Population Fragmented Nuclei (%) (U2OS [1]; [14]): 4%
- Population Healthy Nuclei (%) (U2OS [1]; [14]): 92%
- Population Hoechst High Intensity Objects (%) (U2OS [1]; [14]): 0%
- Population Membrane Permeable-Phenotype (%) (U2OS [1]; [14]): 1%
- Population Mitochondria Different-Phenotype (%) (U2OS [1]; [14]): 17%
- Population Mitotic Cells (%) (U2OS [1]; [14]): 83%
- Population Normal (%) (U2OS [1]; [14]): 99%
- Population Pyknosed Nuclei (%) (U2OS [1]; [14]): 2%
- Population Tubulin-Different-Phenotype (%) (U2OS [1]; [14]): 19%
- Total Cell Count (U2OS [1]; [14]): 147
- Growth Rate (Fibroblast; [15]): 0
- Growth Rate (Fibroblast; 6 h, replicate number 2, timepoint 6 hours): 0
- Growth Rate (Fibroblast; [16]): 0
- Growth Rate (Fibroblast; [17]): 1
- Growth Rate (Fibroblast; [18]): 0
- Growth Rate (Fibroblast; [19]): 1
- Growth Rate (Fibroblast; [20]): 0
- Growth Rate (HEK-293T; [15]): 0
- Growth Rate (HEK-293T; [21]): 1
- Growth Rate (HEK-293T; [22]): 0
- Growth Rate (HEK-293T; [16]): 1
- Growth Rate (HEK-293T; [17]): 0
- Growth Rate (HEK-293T; [18]): 1
- Growth Rate (HEK-293T; [19]): 0
- Growth Rate (HEK-293T; [20]): 1
- Growth Rate (U2OS [2]; [15]): 0
- Growth Rate (U2OS [2]; [21]): 0
- Growth Rate (U2OS [2]; [22]): 1
- Growth Rate (U2OS [2]; [17]): 1
- Growth Rate (U2OS [2]; [19]): 1
